Residues, ends and D or L forms follow the SMILES beside them.
Key:
Assay type in all cases: functional
Rattus norvegicus [1] = assay: Activated partial thromboplastin time at 15 min following intravenous administration in rats at a dose 8 mg/kg
In short: (§1)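 Sprague-Dawley rats (300–400 g) anesthetized with pentobarbital sodium (60 mg/kg ip). Peptide (1 mL) given iv via cannulated jugular vein. Carotid blood (1.5 mL) drawn 30 min before and at 1.5–60 min after dosing, then centrifuged 15 min at 3000g to platelet-poor plasma. APTT read on a coagulometer: plasma mixed with thromboplastin at 37 °C. Expressed as % of untreated animals; n = 4–6 independent experiments.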

Rattus norvegicus [2] = assay: Activated partial thromboplastin time at 3 min following intravenous administration in rats at a dose 8 mg/kg; in short: as §1
Rattus norvegicus [3] = assay: Activated partial thromboplastin time at 60 min following intravenous administration in rats at a dose 8 mg/kg; in short: as §1
Rattus norvegicus [4] = assay: Activated partial thromboplastin time at 30 min following intravenous administration in rats at a dose 8 mg/kg; in short: as §1
Rattus norvegicus [5] = assay: Activated partial thromboplastin time at 5 min following intravenous administration in rats at a dose 8 mg/kg; in short: as §1
Rattus norvegicus [6] = assay: Activated partial thromboplastin time at 1.5 min following intravenous administration in rats at a dose 8 mg/kg; in short: as §1
Rattus norvegicus [7] = species on record: Rattus norvegicus; assay: Concentration that doubles thrombin time (inhibition of fibrin clot) in rats
In short: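 Plasma was incubated 2 min at 37 °C with inhibitor or vehicle, then thrombin (1.5 NIH/mL) was added and clotting time read on a coagulometer. Value is the µM concentration that doubles thrombin time relative to the no-inhibitor control.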

Work on CC[C@H](C)[C@H](NC(=O)C1C2CCC(CC2)N1C(=O)[C@H](CCC(=O)O)NC(=O)[C@H](Cc1ccccc1)NC(=O)[C@H](CC(=O)O)NC(=O)CNC(=O)c1ccc(NC(=N)N)cc1)C(=O)N1CCC[C@H]1C(=O)N[C@@H](CCC(=O)O)C(=O)N[C@@H](CCC(=O)O)C(=O)N[C@@H](Cc1ccc(OP(=O)(O)O)cc1)C(=O)N[C@@H](CC(C)C)C(=O)N[C@H](CCC(=O)O)C(=O)O (stereo partly drawn) yielded a Baseline (Rattus norvegicus [1]) of 125%, a Baseline (Rattus norvegicus [2]) of 162% and a Baseline (Rattus norvegicus [3]) of 107%. The Baseline (Rattus norvegicus [4]) was 110%, the Baseline (Rattus norvegicus [5]) was 147% and the Baseline (Rattus norvegicus [6]) was 201%. It also gave a Ctt2 (Rattus norvegicus [7]) of 0.9 µM.

CC[C@H](C)[C@H](NC(=O)C1C2CCC(CC2)N1C(=O)[C@H](CCC(=O)O)NC(=O)[C@H](Cc1ccccc1)NC(=O)[C@H](CC(=O)O)NC(=O)CNC(=O)c1ccc(NC(=N)N)cc1)C(=O)N1CCC[C@H]1C(=O)N[C@@H](CCC(=O)O)C(=O)N[C@@H](CCC(=O)O)C(=O)N[C@@H](Cc1ccc(O)cc1P(=O)(O)O)C(=O)N[C@@H](CC(C)C)C(=O)N[C@H](CCC(=O)O)C(=O)O (stereo partly drawn) gave a Baseline (Rattus norvegicus [1]) of 192%, a Baseline (Rattus norvegicus [2]) of 244% and a Baseline (Rattus norvegicus [3]) of 163%. It also gave a Baseline (Rattus norvegicus [4]) of 164%, a Baseline (Rattus norvegicus [5]) of 217% and a Baseline (Rattus norvegicus [6]) of 265%. For the same compound, the Ctt2 (Rattus norvegicus [7]) was 4 µM.

With CC[C@H](C)[C@H](NC(=O)C1C2CCC(CC2)N1C(=O)[C@H](CCC(=O)O)NC(=O)C(Cc1ccccc1)NC(=O)[C@H](CC(=O)O)NC(=O)CNC(=O)c1ccc(NC(=N)N)cc1)C(=O)N1CCC[C@H]1C(=O)N[C@@H](CCC(=O)O)C(=O)N[C@@H](CCC(=O)O)C(=O)N[C@H](Cc1ccc(CC(=O)O)cc1)C(=O)N[C@@H](CC(C)C)C(=O)N[C@H](CCC(=O)O)C(=O)O (stereo in doubt) the Ctt2 (Rattus norvegicus [7]) was 50 µM.

With CC[C@H](C)[C@H](NC(=O)C1C2CCC(CC2)N1C(=O)[C@H](CCC(=O)O)NC(=O)[C@H](Cc1ccccc1)NC(=O)[C@H](CC(=O)O)NC(=O)CNC(=O)c1ccc(NC(=N)N)cc1)C(=O)N1CCC[C@H]1C(=O)N[C@@H](CCC(=O)O)C(=O)N[C@@H](CCC(=O)O)C(=O)N[C@@H](Cc1ccc(O)cc1)C(=O)N[C@@H](CC(C)C)C(=O)N[C@H](CCC(=O)O)C(=O)O (stereo partly drawn) the Baseline (Rattus norvegicus [1]) was 115%, the Baseline (Rattus norvegicus [2]) was 145% and the Baseline (Rattus norvegicus [3]) was 96%. For the same compound, the Baseline (Rattus norvegicus [4]) was 111%, the Baseline (Rattus norvegicus [5]) was 133% and the Baseline (Rattus norvegicus [6]) was 158%. It also gave a Ctt2 (Rattus norvegicus [7]) of 4.8 µM.

Work on CC[C@H](C)[C@H](NC(=O)C1C2CCC(CC2)N1C(=O)[C@H](CCC(=O)O)NC(=O)[C@H](Cc1ccccc1)NC(=O)[C@H](CC(=O)O)NC(=O)CNC(=O)c1ccc(NC(=N)N)cc1)C(=O)N1CCC[C@H]1C(=O)N[C@@H](CCC(=O)O)C(=O)N[C@@H](CCC(=O)O)C(=O)N[C@@H](Cc1ccc(P(=O)(O)O)cc1)C(=O)N[C@@H](CC(C)C)C(=O)N[C@H](CCC(=O)O)C(=O)O (stereo partly drawn) yielded a Baseline (Rattus norvegicus [1]) of 200%, a Baseline (Rattus norvegicus [2]) of 225% and a Baseline (Rattus norvegicus [3]) of 187%. It also gave a Baseline (Rattus norvegicus [4]) of 181%, a Baseline (Rattus norvegicus [5]) of 217% and a Baseline (Rattus norvegicus [6]) of 252%. The Ctt2 (Rattus norvegicus [7]) was 2.8 µM.

With CC[C@H](C)[C@H](NC(=O)C1C2CCC(CC2)N1C(=O)[C@H](CCC(=O)O)NC(=O)[C@H](Cc1ccccc1)NC(=O)[C@H](CC(=O)O)NC(=O)CNC(=O)c1ccc(NC(=N)N)cc1)C(=O)N1CCC[C@H]1C(=O)N[C@@H](CCC(=O)O)C(=O)N[C@@H](CCC(=O)O)C(=O)N[C@@H](Cc1ccc(O)cc1)C(=O)N[C@@H](CC(C)C)C(=O)O (stereo partly drawn) (HELM PEPTIDE1{[N=C(N)Nc1ccc(C(=O)[*:2])cc1].G.D.F.E.[O=C(C1C2CCC(CC2)N1[*:1])[*:2]].I.P.E.E.Y.L}$$$$V2.0) the Baseline (Rattus norvegicus [1]) was 108%, the Baseline (Rattus norvegicus [2]) was 123% and the Baseline (Rattus norvegicus [3]) was 98%. The Baseline (Rattus norvegicus [4]) was 100%, the Baseline (Rattus norvegicus [5]) was 115% and the Baseline (Rattus norvegicus [6]) was 136%. The Ctt2 (Rattus norvegicus [7]) was 16.5 µM.

In the case of CC[C@H](C)[C@H](NC(=O)C1C2CCC(CC2)N1C(=O)[C@H](CCC(=O)O)NC(=O)[C@H](Cc1ccccc1)NC(=O)[C@H](CC(=O)O)NC(=O)CNC(=O)c1ccc(NC(=N)N)cc1)C(=O)N1CCC[C@H]1C(=O)N[C@@H](CCC(=O)O)C(=O)N[C@@H](CCC(=O)O)C(=O)N[C@@H](Cc1ccc(CC(=O)O)cc1)C(=O)N[C@@H](CC(C)C)C(=O)N[C@H](CCC(=O)O)C(=O)O (stereo partly drawn), the Baseline (Rattus norvegicus [1]) is reported as 149%, the Baseline (Rattus norvegicus [2]) is reported as 205% and the Baseline (Rattus norvegicus [3]) is reported as 118%. For the same compound, the Baseline (Rattus norvegicus [4]) was 141%, the Baseline (Rattus norvegicus [5]) was 188% and the Baseline (Rattus norvegicus [6]) was 213%. The Ctt2 (Rattus norvegicus [7]) was 1 µM.

From ChEMBL document CHEMBL1127697, “New N alpha-guanidinobenzoyl derivatives of hirudin-54-65 containing stabilized carboxyl or phosphoryl groups on the side chain of phenylalanine-63” (1994)
